Reference: PMC9064899 (The FEBS journal, 2021)
Changes are numbered by the printed parent chain. Values joined by “and” are separate entries in the source; they are usually repeats but may differ in a detail not shown here. Equal values may be shown once.

How the values were obtained:
Assay in all cases: Cell-based UBIAD1 functional assay
[1] = target: T1, UBIAD1 D236E (Homo sapiens, UniProt Q9Y5Z9, D236E)
T1 sequence (Q9Y5Z9 1-338 D236E): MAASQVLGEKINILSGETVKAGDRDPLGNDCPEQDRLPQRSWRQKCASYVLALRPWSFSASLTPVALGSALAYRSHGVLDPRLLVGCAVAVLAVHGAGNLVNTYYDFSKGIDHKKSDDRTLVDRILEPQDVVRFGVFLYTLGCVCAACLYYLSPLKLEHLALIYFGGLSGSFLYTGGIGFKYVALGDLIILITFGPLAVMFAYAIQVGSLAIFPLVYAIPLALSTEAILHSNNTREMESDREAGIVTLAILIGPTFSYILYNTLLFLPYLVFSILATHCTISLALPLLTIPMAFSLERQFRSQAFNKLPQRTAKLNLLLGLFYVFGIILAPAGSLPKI
Summary of the method: (§1)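 Wild-type or mutant human UBIAD1 in pCI-neo was transiently transfected into Ubiad1-knockout FIXgla-PC/HEK293 cells (DMEM/F12, 10% FBS). […] After 24 h, carboxylated FIXgla-PC in the medium was measured by ELISA. Activity was normalized to wild type (100%), and EC50 came from a curve fit. Mean ± SD, n=3 independent experiments.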

[2] = target: T2, UBIAD1 D236A (Homo sapiens, UniProt Q9Y5Z9, D236A)
T2 sequence (Q9Y5Z9 1-338 D236A): T1 sequence (Q9Y5Z9 1-338 D236E) with E236A
Summary of the method: as §1

[3] = target: T3, UBIAD1 R54A (Homo sapiens, UniProt Q9Y5Z9, R54A)
T3 sequence (Q9Y5Z9 1-338 R54A): T1 sequence (Q9Y5Z9 1-338 D236E) with R54A, E236D
Summary of the method: as §1

[4] = target: T4, UBIAD1 G186R (Homo sapiens, UniProt Q9Y5Z9, G186R)
T4 sequence (Q9Y5Z9 1-338 G186R): T1 sequence (Q9Y5Z9 1-338 D236E) with G186R, E236D
Summary of the method: as §1

[5] = target: T5, UBIAD1 G177E (Homo sapiens, UniProt Q9Y5Z9, G177E)
T5 sequence (Q9Y5Z9 1-338 G177E): T1 sequence (Q9Y5Z9 1-338 D236E) with G177E, E236D
Summary of the method: as §1

[6] = target: T6, UBIAD1 D112N (Homo sapiens, UniProt Q9Y5Z9, D112N)
T6 sequence (Q9Y5Z9 1-338 D112N): T1 sequence (Q9Y5Z9 1-338 D236E) with D112N, E236D
Summary of the method: as §1

[7] = target: T7, wild-type UBIAD1 (Homo sapiens, UniProt Q9Y5Z9)
T7 sequence (Q9Y5Z9 1-338): T1 sequence (Q9Y5Z9 1-338 D236E) with E236D
Summary of the method: as §1

## CC1=CC(=O)c2ccccc2C1=O [vitamin K3, menadione]
[1]
  EC50: 22.6 ± 2.2 nM
[1]; D236E vs D236A
  EC50 value of vitamin K3 lower than that of D236A: 4 fold
[1]; D236E vs WT
  increase of EC50 value of vitamin K3 vs wild-type: 6 fold
[1]; D236E, 1 μM vitamin K3
  Vitamin K-dependent carboxylation Activity ± SD: 107.1 ± 4.9%
[2]
  EC50: 90 ± 17.6 nM
[2]; D236A, 1 μM vitamin K3
  Vitamin K-dependent carboxylation Activity ± SD: 32% and 32.5 ± 0.9%
[3]
  EC50: 84 ± 11.6 nM
[3]; R54A, 1 μM vitamin K3
  Vitamin K-dependent carboxylation Activity ± SD: 79.8 ± 2.6%
[4]; G186R vs WT
  increase of EC50 value of vitamin K3 vs wild-type: 60 fold
[4]; G186R, 1 μM vitamin K3
  Vitamin K-dependent carboxylation Activity ± SD: 57.1 ± 1.1%
[5]
  EC50: 3.7 ± 0.5 nM
[5]; G177E, 1 μM vitamin K3
  Vitamin K-dependent carboxylation Activity ± SD: 117.1 ± 4.5%
[6]
  EC50: 6.4 ± 0.6 nM
[6]; D112N, 1 μM vitamin K3
  Vitamin K-dependent carboxylation Activity ± SD: 109.6 ± 5.2%
[7]
  EC50: 3.7 ± 0.4 nM
[7]; WT, 1 μM vitamin K3, WT normalized to 100%
  Vitamin K-dependent carboxylation Activity ± SD: 100 ± 2.4%
